Test results published in ChEMBL document CHEMBL1158074, “Cytotoxic constituents from the formosan soft coral Clavularia inflata var. luzoniana” (J Nat Prod, 2006).
≈ marks a conversion by molar mass, not a printed value. Calls of active or inactive are those of the source. No cut-off for these calls is given here.

How the values were obtained:
HT-29 = assay: Cytotoxicity against human HT 29 cells; assay type: functional, cell-based
Summary of the method: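 HT-29 human colon adenocarcinoma cells were obtained from the American Type Culture Collection. The value is reported as an ED50.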

P388 = assay: Cytotoxicity against mouse P388 cells; assay type: functional; conditions: for EC50: read-out: ED50 (the source's name)
Summary of the method: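 P-388 mouse lymphocytic leukemia cells were provided by an academic laboratory at the University of Illinois at Chicago. Activity is expressed as an ED50.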

Row | SMILES | Activity (HT-29) | Activity (P388) | EC50 (HT-29; read-out: EC50) | EC50 (P388) | EC50 (HT-29; read-out: ED50 (the source's name))
1 | C=C1CC[C@H]2[C@@H]([C@H]3C(C)=CC[C@@]13OO)C2(C)C | inactive | inactive |  |  | 
2 | CC(=O)C(O)C[C@@H]1[C@@H]([C@@H]2[C@H]3CC[C@@]23C)C1(C)C (stereo partly specified) | inactive | inactive |  |  | 
3 | C=C1CC/C=C(\C)C/C=C2/[C@H](C(C)C)CC[C@@]2(C)CC1=O |  |  | 2.8 µg/mL (≈ 9.77 µM) | 0.6 µg/mL (≈ 2.09 µM) | 
4 | CC1(C)[C@@H]2[C@@H]3[C@H](C[C@@H](O)[C@@]3(C)O)[C@@](C)(O)CC[C@@H]21 | inactive | inactive |  |  | 
5 | C=C1[C@@H]2[C@@H](OC(C)=O)OC=C([C@H](OC(C)=O)[C@@H](C=C(C)C)OC(C)=O)[C@H]2CC/C(C)=C/[C@H](OC(=O)c2ccccc2)[C@H]1O |  |  |  | 0.5 µg/mL (≈ 0.838 µM) | 1.2 µg/mL (≈ 2.01 µM)
6 | C=C1CC[C@H]2[C@@H]([C@@H]3[C@@H]1C[C@@H](O)[C@@]3(C)O)C2(C)C | inactive | inactive |  |  | 
7 | C=C1CC/C=C(\C)C/C=C2/[C@H](C(C)C)[C@@H](O)C[C@@]2(C)CC1=O | inactive |  |  | 1.5 µg/mL (≈ 4.96 µM) | 
8 | C=C1CC/C=C(\C)C/C=C2/[C@H](C(C)C)CC[C@@]2(C)C[C@@H]1O | inactive |  |  | 3.6 µg/mL (≈ 12.5 µM) | 
